Results reported in ChEMBL document CHEMBL4706598 (Eur J Med Chem, 2020).

Columns and labels:
[1] = molecular target: Dipeptidyl peptidase 4 (Homo sapiens, UniProt P27487); test: Inhibition of DPP4 in human Caco-2 cells using AP-AFC as substrate preincubated with enzyme for 10 mins followed by substrate addition and measured after 10 mins by fluorescence based analysis; format: cell-based
[2] = molecular target: Dipeptidyl peptidase 8 (Homo sapiens, UniProt Q6V1X1); test: Inhibition of DPP8 (unknown origin)
Sequence of Dipeptidyl peptidase 8 (Q6V1X1 whole entry): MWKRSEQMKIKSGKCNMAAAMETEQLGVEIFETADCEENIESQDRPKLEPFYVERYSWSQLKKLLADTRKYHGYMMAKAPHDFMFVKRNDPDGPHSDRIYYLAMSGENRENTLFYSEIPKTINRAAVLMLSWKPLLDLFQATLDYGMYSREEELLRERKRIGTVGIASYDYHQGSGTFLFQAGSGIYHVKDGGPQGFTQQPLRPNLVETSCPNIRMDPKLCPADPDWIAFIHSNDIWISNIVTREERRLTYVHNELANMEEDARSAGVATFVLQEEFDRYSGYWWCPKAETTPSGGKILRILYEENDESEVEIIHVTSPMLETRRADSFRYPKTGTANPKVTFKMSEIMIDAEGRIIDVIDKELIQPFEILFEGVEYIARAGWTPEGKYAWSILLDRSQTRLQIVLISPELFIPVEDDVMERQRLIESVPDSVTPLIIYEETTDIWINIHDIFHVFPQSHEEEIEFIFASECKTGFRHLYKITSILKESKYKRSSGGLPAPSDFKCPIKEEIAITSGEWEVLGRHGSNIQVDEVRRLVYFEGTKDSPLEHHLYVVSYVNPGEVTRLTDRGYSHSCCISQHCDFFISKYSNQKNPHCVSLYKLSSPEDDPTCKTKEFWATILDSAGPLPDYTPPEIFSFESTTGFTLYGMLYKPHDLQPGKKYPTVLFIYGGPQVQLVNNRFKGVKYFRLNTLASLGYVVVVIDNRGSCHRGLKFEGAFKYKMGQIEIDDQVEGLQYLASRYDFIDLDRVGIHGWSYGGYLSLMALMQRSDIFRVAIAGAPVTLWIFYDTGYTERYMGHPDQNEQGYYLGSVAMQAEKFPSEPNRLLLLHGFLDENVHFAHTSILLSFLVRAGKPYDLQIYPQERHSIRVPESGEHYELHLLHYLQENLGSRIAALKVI

[3] = molecular target: Dipeptidyl peptidase 9 (Homo sapiens, UniProt Q86TI2); test: Inhibition of DPP9 (unknown origin)
Sequence of Dipeptidyl peptidase 9 (Q86TI2 whole entry): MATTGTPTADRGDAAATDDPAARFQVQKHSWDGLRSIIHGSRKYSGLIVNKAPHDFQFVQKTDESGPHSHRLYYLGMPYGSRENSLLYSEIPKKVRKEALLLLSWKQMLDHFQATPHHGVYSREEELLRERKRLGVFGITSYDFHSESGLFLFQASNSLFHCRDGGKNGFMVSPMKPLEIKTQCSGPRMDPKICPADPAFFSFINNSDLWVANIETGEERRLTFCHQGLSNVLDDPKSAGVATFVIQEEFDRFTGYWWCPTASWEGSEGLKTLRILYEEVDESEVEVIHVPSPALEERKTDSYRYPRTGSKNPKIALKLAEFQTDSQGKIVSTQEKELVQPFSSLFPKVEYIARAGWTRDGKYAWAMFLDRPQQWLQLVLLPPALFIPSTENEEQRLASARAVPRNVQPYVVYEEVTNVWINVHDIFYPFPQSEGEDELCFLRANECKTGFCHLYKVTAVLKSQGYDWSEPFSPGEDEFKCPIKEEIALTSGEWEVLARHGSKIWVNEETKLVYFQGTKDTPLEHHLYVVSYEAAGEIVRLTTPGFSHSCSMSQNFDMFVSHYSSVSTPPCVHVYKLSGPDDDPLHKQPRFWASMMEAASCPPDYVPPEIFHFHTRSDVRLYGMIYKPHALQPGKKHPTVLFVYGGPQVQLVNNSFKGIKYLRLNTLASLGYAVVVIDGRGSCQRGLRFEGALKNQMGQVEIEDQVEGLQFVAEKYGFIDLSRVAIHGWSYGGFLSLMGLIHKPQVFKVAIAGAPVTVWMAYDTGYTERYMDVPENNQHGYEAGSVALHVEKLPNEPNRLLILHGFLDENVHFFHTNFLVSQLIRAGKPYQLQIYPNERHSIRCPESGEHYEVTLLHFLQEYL

[4] = system: HepG2; test: Cytotoxicity against human HepG2 cells assessed as reduction in cell viability at 1 to 100 uM measured after 48 hrs by MTT assay; format: cell-based; details: hepg2, 48 h, dose 1-100 µM
Summary of the method: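 HepG2 cells were exposed to compound at a range of concentrations for 48 h. Viability was measured by MTT assay. Mean ± SD, n = 3.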

Sequence of Dipeptidyl peptidase 4 (P27487 whole entry): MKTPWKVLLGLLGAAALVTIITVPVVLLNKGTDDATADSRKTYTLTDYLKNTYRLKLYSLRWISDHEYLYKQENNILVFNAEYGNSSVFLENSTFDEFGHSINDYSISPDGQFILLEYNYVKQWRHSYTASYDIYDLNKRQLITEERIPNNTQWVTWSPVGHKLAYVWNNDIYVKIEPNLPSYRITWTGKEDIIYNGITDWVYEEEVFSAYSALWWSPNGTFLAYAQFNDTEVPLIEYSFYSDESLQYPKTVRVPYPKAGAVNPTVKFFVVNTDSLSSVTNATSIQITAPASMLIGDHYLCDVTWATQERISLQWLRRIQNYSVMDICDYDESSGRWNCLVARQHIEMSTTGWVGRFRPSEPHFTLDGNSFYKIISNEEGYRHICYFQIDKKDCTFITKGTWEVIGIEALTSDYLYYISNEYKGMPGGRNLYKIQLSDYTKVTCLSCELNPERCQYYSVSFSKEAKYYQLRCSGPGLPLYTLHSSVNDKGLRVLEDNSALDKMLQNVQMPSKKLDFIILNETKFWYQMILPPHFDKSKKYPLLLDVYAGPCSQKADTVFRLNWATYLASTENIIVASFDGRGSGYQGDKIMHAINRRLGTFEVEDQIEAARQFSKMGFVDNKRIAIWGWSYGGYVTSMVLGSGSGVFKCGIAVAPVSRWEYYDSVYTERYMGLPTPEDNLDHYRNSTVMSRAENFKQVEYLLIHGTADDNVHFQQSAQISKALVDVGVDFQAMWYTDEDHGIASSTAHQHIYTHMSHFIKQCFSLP

| Structure (SMILES) | IC50 [1] | IC50 [2] | IC50 [3] | Activity [4] |
| --- | --- | --- | --- | --- |
| CC(C)(C)Nc1cc(NC(C)(C)C)n2nccc2n1 | > 100 µM |  |  |  |
| N[C@@H]1CCCN(c2cc(NCc3ccc(Cl)cc3Cl)n3nccc3n2)C1 |  | > 100 µM | > 100 µM |  |
| Cc1ccc(Nc2cc(N3CCC[C@@H](N)C3)nc3ccnn23)c(N)c1 |  | > 100 µM | > 100 µM |  |
| N[C@@H]1CCCN(c2cc(Nc3ccccc3Cl)n3nccc3n2)C1 |  | > 100 µM | > 100 µM |  |
| O=[N+]([O-])c1ccccc1Nc1cc(N2CCNCC2)nc2ccnn12 |  | > 100 µM | > 100 µM |  |
| Fc1ccc(Nc2cc(N3CCNCC3)nc3ccnn23)c(F)c1 |  | > 100 µM | > 100 µM |  |
| CN(c1ccccc1)c1cc(N2CCC[C@@H](N)C2)nc2ccnn12 | > 100 µM |  |  |  |
| Cc1ccc(Nc2cc(N3CCC[C@@H](N)C3)nc3ccnn23)c(C)c1 |  | > 100 µM | > 100 µM |  |
| N[C@@H]1CCCN(c2cc(NCc3ccccc3)n3nccc3n2)C1 |  | > 100 µM | > 100 µM | Toxic |
| N[C@@H]1CCCN(c2cc(Nc3cc(Cl)ccn3)n3nccc3n2)C1 |  | > 50 µM | > 50 µM |  |
